{"source": "paper PMC6748665", "about": "(Journal of Medicinal Chemistry, 2019)", "key": {"PaTrmD [1]": {"target": "T1, PaTrmD (Pseudomonas aeruginosa, UniProt Q9HXQ1)", "T1 sequence (Q9HXQ1 5-250)": "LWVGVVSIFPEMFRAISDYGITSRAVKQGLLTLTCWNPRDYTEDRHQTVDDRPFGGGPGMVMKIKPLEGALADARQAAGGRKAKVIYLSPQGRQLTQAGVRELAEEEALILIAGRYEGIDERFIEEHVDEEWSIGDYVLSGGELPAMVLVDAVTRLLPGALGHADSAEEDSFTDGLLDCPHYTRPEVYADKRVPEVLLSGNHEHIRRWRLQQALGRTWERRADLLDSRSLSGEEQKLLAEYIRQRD", "experiment": "TrmD inhibitor assay", "type": "biochemical", "conditions": "for reduction of enzyme inhibitory activity compared with the alkyl chain: ethylene glycol substituents", "how_it_was_run": "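E. coli-expressed PaTrmD (IMAC and size-exclusion purified, 8 nM) was preincubated 15 min at ambient temperature with serially diluted inhibitor (0–500 μM). Reaction buffer was 50 mM Tris-HCl pH 8.0, 80 mM NaCl, 1 mM MgCl2, 0.5 mM DTT and 0.01% Triton X-100, with 2 μM SAM and 0.5 μM in vitro-transcribed tRNALeu(CAG). Reactions ran 45 min at 37 °C. SAH was detected by MTase-Glo luminescence against an SAH standard curve.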"}, "bacteria": {"tested_on": "bacteria", "conditions": "in words; cited from earlier work"}, "PaTrmD [2]": {"target": "T1, PaTrmD", "conditions": "ref 15 (Hill et al.); cited from earlier work"}, "SaTrmD": {"target": "T2, SaTrmD (Staphylococcus aureus, UniProt Q2FZ43)", "T2 sequence (Q2FZ43 1-245)": "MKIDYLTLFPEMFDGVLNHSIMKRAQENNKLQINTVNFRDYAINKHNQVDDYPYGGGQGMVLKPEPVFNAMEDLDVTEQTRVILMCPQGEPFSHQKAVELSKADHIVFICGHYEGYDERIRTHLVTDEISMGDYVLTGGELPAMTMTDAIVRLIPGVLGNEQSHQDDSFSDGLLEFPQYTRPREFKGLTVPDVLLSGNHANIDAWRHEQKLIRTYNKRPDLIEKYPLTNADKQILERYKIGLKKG", "conditions": "cited from earlier work"}, "PaTrmD [3]": {"target": "T1, PaTrmD", "experiment": "Surface plasmon resonance", "type": "binding", "conditions": "SPR"}, "PaTrmD [4]": {"target": "T1, PaTrmD", "experiment": "Thermal stability", "type": "binding"}, "[5]": {"tested_on": "collection of Gram-positive and Gram-negative bacteria", "experiment": "Single-dose", "type": "cell-based", "conditions": "against Gram-positive bacteria and mycobacteria; single dose 100 μM"}, "[6]": {"conditions": "PaTrmD, O^6-substituted thienopyrimidinones, NA = not active up to 50 μM"}}, "note": "Where two headings read alike, the source gives them in different places.", "data": [{"compound": "4-(Hexyloxy)-N-(4-((octylamino)methyl)benzyl)thieno[2,3-d]pyrimidine-5-carboxamide [Compound 44]", "values": [{"measurement": "IC50", "setting": "PaTrmD [1]; [6]", "value": "> 50", "unit": "µM"}]}, {"compound": "4-Methoxy-N-(4-(morpholinomethyl)benzyl)thieno[2,3-d]pyrimidine-5-carboxamide [Compound 45]", "values": [{"measurement": "IC50", "setting": "PaTrmD [1]; [6]", "value": "> 50", "unit": "µM"}]}, {"compound": "NC1CCN(Cc2ccc(CNC(=O)c3csc4nc[nH]c(=O)c34)cc2)CC1", "note": "[AZ51]", "values": [{"measurement": "antibacterial activity", "setting": "bacteria", "value": "lacked antibacterial activity"}, {"measurement": "IC50", "setting": "PaTrmD [2]", "value": 39, "unit": "nM"}, {"measurement": "IC50", "setting": "SaTrmD", "value": 1200, "unit": "nM"}, {"measurement": "faster on-rate (association rate) compared to SAH", "setting": "PaTrmD [3]; PaTrmD", "value": "~2", "unit": "fold"}, {"measurement": "slower off-rate (dissociation rate) compared to SAH", "setting": "PaTrmD [3]; PaTrmD", "value": "~30", "unit": "fold"}, {"measurement": "Tm higher than thermostabilization conferred by SAH", "setting": "PaTrmD [4]", "value": 17, "unit": "°C"}]}, {"compound": "O=C(NCc1ccc(CN2CCCCC2)cc1)c1csc2nc[nH]c(=O)c12", "note": "[Compound 9, 4-Oxo-N-(4-(piperidin-1-ylmethyl)benzyl)-3,4-dihydrothieno[2,3-d]pyrimidine-5-carboxamide]", "values": [{"measurement": "reduction of inhibitory activity compared with AZ51", "setting": "PaTrmD [1]; PaTrmD", "value": "6–16 fold"}]}, {"compound": "O=C(NCc1ccc(CN2CCOCC2)cc1)c1csc2nc[nH]c(=O)c12", "note": "[Compound 10, N-(4-(Morpholinomethyl)benzyl)-4-oxo-3,4-dihydrothieno[2,3-d]pyrimidine-5-carboxamide]", "values": [{"measurement": "reduction of inhibitory activity compared with AZ51", "setting": "PaTrmD [1]; PaTrmD", "value": "6–16 fold"}]}, {"compound": "O=C(NCc1ccc(CNCc2ccccc2)cc1)c1csc2nc[nH]c(=O)c12", "note": "[Compound 14, N-(4-((Benzylamino)methyl)benzyl)-4-oxo-3,4-dihydrothieno[2,3-d]pyrimidine-5-carboxamide]", "values": [{"measurement": "TrmD inhibitory activity (in words)", "setting": "PaTrmD [1]; PaTrmD", "value": "submicromolar activity"}]}, {"compound": "CCCCCCCCNCc1ccc(CNC(=O)c2csc3nc[nH]c(=O)c23)cc1", "note": "[Compound 15, N-(4-((Octylamino)methyl)benzyl)-4-oxo-3,4-dihydrothieno[2,3-d]pyrimidine-5-carboxamide]", "values": [{"measurement": "growth inhibitory activity at 100 μM", "setting": "[5]", "value": "showed growth inhibitory activity"}, {"measurement": "higher binding affinity (KD) to PaTrmD compared with AZ51", "setting": "PaTrmD [3]", "value": "~50", "unit": "fold"}, {"measurement": "IC50", "setting": "PaTrmD [1]", "value": "0.02 ± 0.01", "unit": "µM"}, {"measurement": "increase of IC50 when tRNA concentration was increased", "setting": "PaTrmD [1]; PaTrmD, tRNA competition assay, from 0.02 to 0.26 μM", "value": 13, "unit": "fold"}]}, {"compound": "O=C(NCc1ccc(CNC2CCCCC2)cc1)c1csc2nc[nH]c(=O)c12", "note": "[Compound 16, N-(4-((Cyclohexylamino)methyl)benzyl)-4-oxo-3,4-dihydrothieno[2,3-d]pyrimidine-5-carboxamide]", "values": [{"measurement": "TrmD inhibitory activity (in words)", "setting": "PaTrmD [1]; PaTrmD", "value": "submicromolar activity"}]}, {"compound": "O=C(NCc1ccc(CNC23CC4CC(CC(C4)C2)C3)cc1)c1csc2nc[nH]c(=O)c12", "note": "[Compound 17, N-(4-((((3s,5s,7s)-Adamantan-1-yl)amino)methyl)benzyl)-4-oxo-3,4-dihydrothieno[2,3-d]pyrimidine-5-carboxamide]", "values": [{"measurement": "TrmD inhibitory activity (in words)", "setting": "PaTrmD [1]; PaTrmD", "value": "submicromolar activity"}]}, {"compound": "CCCCCCCCN(Cc1ccccc1)Cc1ccc(CNC(=O)c2csc3nc[nH]c(=O)c23)cc1", "note": "[Compound 20, N-(4-((Benzyl(octyl)amino)methyl)benzyl)-4-oxo-3,4-dihydrothieno[2,3-d]pyrimidine-5-carboxamide]", "values": [{"measurement": "TrmD inhibitory activity (in words)", "setting": "PaTrmD [1]; PaTrmD", "value": "nearly abolished"}]}, {"compound": "CCCCCCCCCCNCc1ccc(CNC(=O)c2csc3nc[nH]c(=O)c23)cc1", "note": "[Compound 23, N-(4-((Decylamino)methyl)benzyl)-4-oxo-3,4-dihydrothieno[2,3-d]pyrimidine-5-carboxamide]", "values": [{"measurement": "growth inhibitory activity at 100 μM", "setting": "[5]", "value": "showed growth inhibitory activity"}]}, {"compound": "CCCCCCCCCCCCNCc1ccc(CNC(=O)c2csc3nc[nH]c(=O)c23)cc1", "note": "[Compound 24, N-(4-((Dodecylamino)methyl)benzyl)-4-oxo-3,4-dihydrothieno[2,3-d]pyrimidine-5-carboxamide]", "values": [{"measurement": "growth inhibitory activity at 100 μM", "setting": "[5]", "value": "showed growth inhibitory activity"}]}, {"compound": "O=C(NCc1ccc(CNCCOCCO)cc1)c1csc2nc[nH]c(=O)c12", "note": "[Compound 25, N-(4-(((2-(2-Hydroxyethoxy)ethyl)amino)methyl)benzyl)-4-oxo-3,4-dihydrothieno[2,3-d]pyrimidine-5-carboxamide]", "values": [{"measurement": "reduction of enzyme inhibitory activity compared with the alkyl chain", "setting": "PaTrmD [1]; PaTrmD", "value": "4–8 fold"}]}, {"compound": "CCOCCOCCNCc1ccc(CNC(=O)c2csc3nc[nH]c(=O)c23)cc1", "note": "[Compound 26, N-(4-(((2-(2-Ethoxyethoxy)ethyl)amino)methyl)benzyl)-4-oxo-3,4-dihydrothieno[2,3-d]pyrimidine-5-carboxamide]", "values": [{"measurement": "reduction of enzyme inhibitory activity compared with the alkyl chain", "setting": "PaTrmD [1]; PaTrmD", "value": "4–8 fold"}]}, {"compound": "N-(4-((Benzylamino)methyl)benzyl)-4-methoxythieno[2,3-d]pyrimidine-5-carboxamide [Compound 39]", "values": [{"measurement": "IC50", "setting": "PaTrmD [1]; [6]", "value": "> 50", "unit": "µM"}]}, {"compound": "N-(4-((Benzylamino)methyl)benzyl)-4-propoxythieno[2,3-d]pyrimidine-5-carboxamide [Compound 40]", "values": [{"measurement": "IC50", "setting": "PaTrmD [1]; [6]", "value": "> 50", "unit": "µM"}]}, {"compound": "N-(4-((Octylamino)methyl)benzyl)-4-propoxythieno[2,3-d]pyrimidine-5-carboxamide [Compound 43]", "values": [{"measurement": "IC50", "setting": "PaTrmD [1]; [6]", "value": "> 50", "unit": "µM"}]}, {"compound": "N-(4-(Morpholinomethyl)benzyl)-4-propoxythieno[2,3-d]pyrimidine-5-carboxamide [Compound 46]", "values": [{"measurement": "IC50", "setting": "PaTrmD [1]; [6]", "value": "> 50", "unit": "µM"}]}]}
